Data on twelve compounds can be found in ChEMBL document CHEMBL1124486, “Antimalarial activity of new water-soluble dihydroartemisinin derivatives. 2. Stereospecificity of the ether side chain” (J Med Chem, 1989).

≈ marks a conversion by molar mass, not a printed value.

Test [1] relates to Plasmodium falciparum. The experiment in a line: In vitro antimalarial activity against Plasmodium falciparum W-2 Indochina. The test is classed as functional, organism-based. In outline:
(§1)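 [³H]hypoxanthine uptake assay. Compound was dissolved in DMSO and 70% ethanol, diluted in RPMI 1640 with 10% human plasma, then tested over (1.56-100) × 10⁻⁹ M. Parasites (0.5% parasitemia, 1% hematocrit) were incubated 24 h with compound, then [³H]hypoxanthine was added and incubation continued 18 h. Cells were harvested and counted by scintillation. IC50 came from nonlinear regression of concentration-response data.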

In test [2] the test system is Plasmodium falciparum. Briefly: In vitro antimalarial activity against Plasmodium falciparum D6 (Sierra Leone). Format: functional, organism-based. In outline:
as §1

Test [3] has as its system Plasmodium berghei. The experiment in a line: Cures in Plasmodium berghei infected mice (Mus musculus) after 3 days at 80 mg/kg; cured 1 of 5. The test is classed as functional.
In test [4] the test system is Plasmodium berghei. The experiment in a line: Increased mean survival time (>12-14 days) in P berghei infected mice (Mus musculus) after 3 days at 80 mg/kg; active in 3 of 5. Format: functional.
Test [5] deals with Plasmodium berghei. The experiment in a line: Cures in Plasmodium berghei infected mice (Mus musculus) after 3 days at 20 mg/kg; cured 0 of 5. The test is classed as functional.
Test [6] relates to Plasmodium berghei. The experiment in a line: Cures in Plasmodium berghei infected mice (Mus musculus) after 3 days at 320 mg/kg; cured 5 of 5. The test is classed as functional.
The test system of test [7] is Plasmodium berghei. Briefly: Increased mean survival time (>12-14 days) in Plasmodium berghei infected mice (Mus musculus) after 3days at 20 mg/kg; active in 2 of 5. Format: functional.
For test [8], the system named is Plasmodium berghei. Briefly: Increased mean survival time (>12-14 days) in Plasmodium berghei infected mice (Mus musculus) after 3 days at 20 mg/kg; active in 4 of /5. Format: functional.
For test [9], the system named is Plasmodium berghei. Briefly: Cures in Plasmodium berghei infected mice (Mus musculus) after 3 days at 20 mg/kg; cured 1 of 5. Format: functional.
The subject of test [10] is Plasmodium berghei. The experiment in a line: Cures in Plasmodium berghei infected mice (Mus musculus) after 3 days at 80 mg/kg; […]. The test is classed as functional.
In test [11] the test system is Plasmodium berghei. The experiment in a line: Increased mean survival time (>12-14 days) in P berghei infected mice (Mus musculus) after 3 days at 80 mg/kg; active in 5 of 5. Format: functional.
The subject of test [12] is Plasmodium berghei. Briefly: Cures in Plasmodium berghei infected mice (Mus musculus) after 3 days at 320 mg/kg; cured 3 of 5. Format: functional.
In test [13] the test system is Plasmodium berghei. Briefly: Cures in Plasmodium berghei infected mice (Mus musculus) after 3 days at 80 mg/kg; cured 0 of 5. The test is classed as functional.
Test [14] has as its system Plasmodium berghei. Briefly: Cures in Plasmodium berghei infected mice (Mus musculus) after 3 days at 640 mg/kg; cured 4 of 5. Format: functional.
Test [15] has as its system Plasmodium berghei. Briefly: Cures in Plasmodium berghei infected mice (Mus musculus) after 3 days at 80 mg/kg; cured 2 of 5. The test is classed as functional.
The subject of test [16] is Plasmodium berghei. The experiment in a line: Increase in mean survival time (>12-14 days) in Plasmodium berghei infected mice (Mus musculus) after 3 days at 80 mg/kg; active in 1 of 5. The test is classed as functional.
Test [17] relates to Plasmodium berghei. Briefly: Cures in Plasmodium berghei infected mice (Mus musculus) after 3 days at 160 mg/kg; cured 1 of 5. The test is classed as functional.
In test [18] the test system is Plasmodium berghei. The experiment in a line: Increased mean survival time (>12-14 days) in Plasmodium berghei infected mice (Mus musculus) after 3 days at 80 mg/kg; active in 1 of 5. The test is classed as functional.
Test [19] concerns Plasmodium berghei. The experiment in a line: Cures in Plasmodium berghei infected mice (Mus musculus) after 3 days at 640 mg/kg; cured 5 of 5. The test is classed as functional.
Test [20] deals with Plasmodium berghei. Briefly: Cures in Plasmodium berghei infected mice (Mus musculus) after 3 days at 160 mg/kg; cured 5 of 5. Format: functional.

As a reminder, the IC50 is the concentration needed to halve the response being measured. In the case of `C[C@H]1[C@@H](OC[C@H](C)C(=O)O)O[C@@H]2O[C@@]3(C)CC[C@H]4[C@H](C)CC[C@@H]1[C@@]24OO3`, the IC50 in the test on Plasmodium falciparum [1] was found to be 8.33 ng/mL (≈ 22.5 nM); in the test with Plasmodium falciparum [2], 28.7 ng/mL (≈ 77.5 nM).

Regarding `COC(=O)C[C@@H](C)O[C@H]1O[C@@H]2O[C@@]3(C)CC[C@H]4[C@H](C)CC[C@@H]([C@H]1C)[C@@]24OO3`, the IC50 came out at 0.071 ng/mL (≈ 0.185 nM) in the test on Plasmodium falciparum [1] and 0.44 ng/mL (≈ 1.14 nM) in the test on Plasmodium falciparum [2].

As to `C[C@H]1[C@@H](O[C@@H](C)CC(=O)O)O[C@@H]2O[C@@]3(C)CC[C@H]4[C@H](C)CC[C@@H]1[C@@]24OO3`, the values for the IC50 in the test on Plasmodium falciparum [1] and in the test with Plasmodium falciparum [2] were 7.43 ng/mL (≈ 20.1 nM) and 15 ng/mL (≈ 40.6 nM), respectively.

`COC(=O)[C@@H](C)CO[C@H]1O[C@@H]2O[C@@]3(C)CC[C@H]4[C@H](C)CC[C@@H]([C@H]1C)[C@@]24OO3`: the IC50 in the test on Plasmodium falciparum [1] was found to be 0.015 ng/mL (≈ 0.039 nM); with Plasmodium falciparum [2], 0.36 ng/mL (≈ 0.936 nM).

Consider `COC(=O)[C@H](C)CO[C@H]1O[C@@H]2O[C@@]3(C)CC[C@H]4[C@H](C)CC[C@@H]([C@H]1C)[C@@]24OO3`, for which the “No. of mice cured” value in the test on Plasmodium berghei [3] came out at 1; in the test on Plasmodium berghei [5], 0; in the test on Plasmodium berghei [6] it was 5. For the same compound, the IC50 in the test on Plasmodium falciparum [1] came out at 0.057 ng/mL (≈ 0.148 nM); in the test with Plasmodium falciparum [2] it was 2.15 ng/mL (≈ 5.59 nM). For the same compound, the “No. of mice survived” value in the test with Plasmodium berghei [4] was 3; in the test on Plasmodium berghei [7], 2.

Consider `COC(=O)C[C@H](C)O[C@H]1O[C@@H]2O[C@@]3(C)CC[C@H]4[C@H](C)CC[C@@H]([C@H]1C)[C@@]24OO3`, for which the IC50 in the test with Plasmodium falciparum [1] is 0.48 ng/mL (≈ 1.25 nM); with Plasmodium falciparum [2], 1.91 ng/mL (≈ 4.97 nM). For the same compound, the “No. of mice survived” value in the test with Plasmodium berghei [8] turned out to be 4. Moreover, the “No. of mice cured” value in the test with Plasmodium berghei [9] came to 1; in the test on Plasmodium berghei [10], 5; in the test with Plasmodium berghei [6], 5.

For the compound `C[C@H]1[C@@H](OC[C@@H](C)C(=O)O)O[C@@H]2O[C@@]3(C)CC[C@H]4[C@H](C)CC[C@@H]1[C@@]24OO3`, the IC50 in the test on Plasmodium falciparum [1] worked out at 5.32 ng/mL (≈ 14.4 nM); in the test on Plasmodium falciparum [2], 22.2 ng/mL (≈ 60 nM).

For the compound `C[C@H]1[C@@H](O[C@H](C)CC(=O)O)O[C@@H]2O[C@@]3(C)CC[C@H]4[C@H](C)CC[C@@H]1[C@@]24OO3`, the IC50 with Plasmodium falciparum [1] came out at 4.42 ng/mL (≈ 11.9 nM); in the test with Plasmodium falciparum [2], 36.5 ng/mL (≈ 98.4 nM).

In the case of `C[C@H]1[C@@H](OCC23CC4CC(CC(C4)C2)C3)O[C@@H]2O[C@@]3(C)CC[C@H]4[C@H](C)CC[C@@H]1[C@@]24OO3`, the “No. of mice survived” value in the test on Plasmodium berghei [11] is given as 5. The IC50 turned out to be 2.11 ng/mL (≈ 4.88 nM) with Plasmodium falciparum [1] and 2.7 ng/mL (≈ 6.24 nM) in the test with Plasmodium falciparum [2]. For the same compound, the “No. of mice cured” value in the test with Plasmodium berghei [12] is given as 3; with Plasmodium berghei [5] it was 0; in the test with Plasmodium berghei [13] it was 0.

In the case of `CC1=CO[C@@H]2O[C@]3(C)CC[C@H]4[C@H](C)CC[C@@H]1[C@@]24OO3` [ANHYDRODIHYDROARTEMISININ], the entries for the “No. of mice cured” value in the test with Plasmodium berghei [14], with Plasmodium berghei [15] and in the test on Plasmodium berghei [17] were 4, 2 and 1, respectively. Further, the IC50 came out at 0.43 ng/mL (≈ 1.61 nM) with Plasmodium falciparum [1] and 0.83 ng/mL (≈ 3.12 nM) in the test on Plasmodium falciparum [2]. The No. of mice survived in the test with Plasmodium berghei [16] came out at 1; in the test on Plasmodium berghei [18] it was 1; with Plasmodium berghei [10] it was 2.

Regarding `C[C@@H]1CC[C@H]2[C@@H](C)C(=O)O[C@@H]3O[C@@]4(C)CC[C@@H]1[C@]32OO4` [ARTEMISININ], the values for the IC50 in the test on Plasmodium falciparum [1] and in the test on Plasmodium falciparum [2] were 2.6 ng/mL (≈ 9.21 nM) and 2.35 ng/mL (≈ 8.32 nM), respectively. The results for the “No. of mice survived” value in the test with Plasmodium berghei [4] and in the test on Plasmodium berghei [7] were 3 and 2, respectively. For the same compound, the “No. of mice cured” value is on record as 2 with Plasmodium berghei [15], 0 in the test on Plasmodium berghei [5], 5 in the test on Plasmodium berghei [19] and 5 in the test on Plasmodium berghei [20].

Regarding `C=C[C@H]1CN2CC[C@H]1C[C@H]2[C@H](O)c1ccnc2ccc(OC)cc12` [QUININE], the IC50 with Plasmodium falciparum [1] worked out at 59 ng/mL (≈ 182 nM); in the test with Plasmodium falciparum [2] it was 3.61 ng/mL (≈ 11.1 nM).
